What all share (assay): inside-out patch clamp, block of cGMP-activated current, Hill fit
Common to all, as to format: cell-based
On the technique in general: Patch clamp records ionic current or voltage across a cell membrane.

One test has as its target T1, CNGA2 (Rattus norvegicus, UniProt Q00195).
T1 sequence (Q00195 1-664): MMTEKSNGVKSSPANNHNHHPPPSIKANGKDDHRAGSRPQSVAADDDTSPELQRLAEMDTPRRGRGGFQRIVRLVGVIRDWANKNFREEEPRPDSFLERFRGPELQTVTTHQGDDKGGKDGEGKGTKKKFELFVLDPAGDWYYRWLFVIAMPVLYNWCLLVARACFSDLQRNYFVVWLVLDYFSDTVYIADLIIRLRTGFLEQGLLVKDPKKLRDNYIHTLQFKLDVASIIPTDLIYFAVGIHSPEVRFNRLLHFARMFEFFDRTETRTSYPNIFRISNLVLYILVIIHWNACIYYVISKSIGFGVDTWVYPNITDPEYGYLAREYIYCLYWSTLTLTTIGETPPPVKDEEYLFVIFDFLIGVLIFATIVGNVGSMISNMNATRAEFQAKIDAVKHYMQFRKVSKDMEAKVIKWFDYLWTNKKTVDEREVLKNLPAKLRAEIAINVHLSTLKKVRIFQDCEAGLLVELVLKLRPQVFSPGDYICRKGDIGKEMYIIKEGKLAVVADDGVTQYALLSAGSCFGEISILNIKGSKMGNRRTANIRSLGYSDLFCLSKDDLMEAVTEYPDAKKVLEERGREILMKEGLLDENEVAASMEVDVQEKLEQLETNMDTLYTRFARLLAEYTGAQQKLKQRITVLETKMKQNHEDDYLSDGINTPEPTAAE
The procedure, abridged: (§1)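 Channels expressed in Xenopus oocytes 2–10 d after cRNA injection; inside-out patches, room temperature. […] Blocker applied at 0 mV with 20-ms steps to +20 mV every 5 s. Currents were cGMP-free subtracted. Hill fit, SEM, n = 5–7 patches.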

Test [1] has as its target T2, CNGA1 (Bos taurus, UniProt Q00194, R342Y).
T2 sequence (Q00194 1-690 R342Y): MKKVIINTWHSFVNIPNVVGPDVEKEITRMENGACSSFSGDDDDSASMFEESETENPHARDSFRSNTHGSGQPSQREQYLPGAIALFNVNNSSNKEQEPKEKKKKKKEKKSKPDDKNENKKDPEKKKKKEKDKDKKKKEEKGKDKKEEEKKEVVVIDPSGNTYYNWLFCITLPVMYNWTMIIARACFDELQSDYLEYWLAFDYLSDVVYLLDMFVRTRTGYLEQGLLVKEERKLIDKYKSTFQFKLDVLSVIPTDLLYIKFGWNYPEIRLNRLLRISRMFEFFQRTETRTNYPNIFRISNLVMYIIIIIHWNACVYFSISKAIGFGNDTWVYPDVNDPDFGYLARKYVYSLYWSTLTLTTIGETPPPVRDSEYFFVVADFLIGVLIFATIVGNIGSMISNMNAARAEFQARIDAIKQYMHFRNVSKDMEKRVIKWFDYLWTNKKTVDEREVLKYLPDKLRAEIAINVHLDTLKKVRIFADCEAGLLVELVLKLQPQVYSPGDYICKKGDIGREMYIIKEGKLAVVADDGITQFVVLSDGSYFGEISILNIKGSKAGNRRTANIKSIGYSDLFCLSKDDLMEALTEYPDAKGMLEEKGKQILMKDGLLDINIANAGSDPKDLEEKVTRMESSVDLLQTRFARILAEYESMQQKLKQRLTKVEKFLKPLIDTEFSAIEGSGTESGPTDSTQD

The target of test [2] is T3, CNGA1 (Bos taurus, UniProt Q00194).
T3 sequence (Q00194 1-690): T2 sequence (Q00194 1-690 R342Y) with Y342R
The procedure, abridged:
as §1

The target in test [3] is T4, CNGA1 (Bos taurus, UniProt Q00194, R342D).
T4 sequence (Q00194 1-690 R342D): T2 sequence (Q00194 1-690 R342Y) with Y342D

Positions count from the first letter of the chain named.

One may read the IC50 as the concentration needed to halve the response being measured.

Regarding `Cc1cc(N)c2ccccc2[n+]1CCCCCCCCCC[n+]1c(C)cc(N)c2ccccc21` [dequalinium], the IC50 is 2400 ± 290 nM against CNGA2, 91 ± 0.1 nM at CNGA1 [1], 189 ± 4.19 nM on CNGA1 [2] and 123 ± 0.2 nM at CNGA1 [3].

For the origin of these results see article PMC1389615 (The Journal of General Physiology, 2004).
